Reference: PMC3798158 (Journal of medicinal chemistry, 2013)
pIC50: −log10 of the molar value. “Also recorded” adds a separate entry of the source. Structures can show the parent of a compound that is named as a salt. Where two headings read alike, the source gives them in different places.

Columns and labels:
GAPDH = GAPDH (Oryctolagus cuniculus, UniProt P46406); assay: High resolution LC-MS of structural modifications of GAPDH tryptic peptides; design: species or system rabbit; conditions: for Products, GAPDH tryptic peptide I143–K159 (Cys 149, Cys 153) / Products, GAPDH tryptic peptide V232–R245 (Cys 244): LC-MS after trypsin digest, 10 eq. where printed; for Product at Cys 281 of GAPDH (peptide G269–K306): mass spectrometric data extraction from reaction mixture
GAPDH, sequence (P46406 whole entry): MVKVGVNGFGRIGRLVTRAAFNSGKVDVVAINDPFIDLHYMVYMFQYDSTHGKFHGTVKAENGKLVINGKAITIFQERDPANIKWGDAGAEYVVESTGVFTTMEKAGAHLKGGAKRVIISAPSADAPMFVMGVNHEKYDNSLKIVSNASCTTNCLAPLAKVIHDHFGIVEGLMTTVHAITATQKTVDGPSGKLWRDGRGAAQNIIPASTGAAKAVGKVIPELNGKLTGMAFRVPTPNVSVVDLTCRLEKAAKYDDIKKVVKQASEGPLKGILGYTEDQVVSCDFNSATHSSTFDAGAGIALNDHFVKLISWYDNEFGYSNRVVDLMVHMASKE
Method in brief: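 Rabbit muscle GAPDH was incubated with test compound (10 equiv), then trypsin-digested at 20:1 (w/w, monomer:trypsin), 37 °C, 12−16 h, in 50 mM Tris-HCl, and quenched by freezing at −20 °C. Positive-ion Orbitrap, resolution 60000; Cys-peptide modifications were assigned by m/z.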

[1] = Stopped-flow UV-vis kinetic decomposition; assay type: physicochemical; conditions: compared with AS
rabbit muscle GAPDH [2] = target: T1, rabbit muscle GAPDH (Oryctolagus cuniculus, UniProt P46406); assay: In vitro inhibition of GAPDH; assay type: biochemical; conditions: for GAPDH inhibition (in words): incubation of GAPDH
T1 sequence (P46406 whole entry): as above

rabbit muscle GAPDH [3] = target: T1, rabbit muscle GAPDH; assay: Reversibility of GAPDH inhibition by DTT; assay type: biochemical; conditions: for GAPDH enzyme activity after treatment / GAPDH enzyme activity restored after DTT incubation: 1 μM compound, 60 min; for GAPDH enzyme activity restored after DTT incubation: then DTT
AhpC C165S = AhpC C165S (Salmonella typhimurium, UniProt P0A251, C166S); conditions: LC-MS after Asp-N digest, 10 eq. where printed
[4] = cited from earlier work; for t1/2 of HNO release: neutral conditions
myofilament = conditions: sensitizing myofilament responsiveness to calcium; cited from earlier work
STAT3 = conditions: similar to AS; cited from earlier work

## O=NC1(OC(=O)C(F)(F)F)CCCCC1 [compound 3, 1-Nitrosocyclohexyl trifluoroacetate]
GAPDH
  Products, GAPDH tryptic peptide I143–K159 (Cys 149, Cys 153): Internal disulfide; RSSR
  Products, GAPDH tryptic peptide V232–R245 (Cys 244): Sulfinamide,; also recorded: Sulfinic acid
[1]
  HNO release rate relative to AS: over 1000 times faster

## Diethylammonium-1- (N,N-diethylamino) diazen-1-ium- 1,2-diolate [DEANO]
Rabbit muscle GAPDH [2]
  GAPDH inhibition (in words): inhibition of enzyme activity
GAPDH
  Products, GAPDH tryptic peptide V232–R245 (Cys 244): Nitrosylated product

## CC(=O)OC1(N=O)CCCCC1 [compound 1, 1-Nitrosocyclohexyl acetate]
Rabbit muscle GAPDH [3]
  GAPDH enzyme activity after treatment: 5 % of control
  GAPDH enzyme activity restored after DTT incubation: 12 % of control
AhpC C165S
  Products, C165S AhpC Asp-N peptide D41–G51 (Cys 46): Sulfinic acid
[4]
  t1/2 of HNO release: 13.3 h
myofilament
  effect on myocardial contractility: enhances myocardial contractility more potently than AS
GAPDH
  Products, GAPDH tryptic peptide I143–K159 (Cys 149, Cys 153): Internal disulfide; RSSR
  Products, GAPDH tryptic peptide V232–R245 (Cys 244): Sulfinic acid
  Product at Cys 281 of GAPDH (peptide G269–K306): sulfinic acid

## Sodium trioxidinitrate [AS]
Rabbit muscle GAPDH [3]
  GAPDH enzyme activity after treatment: 23 % of control
  GAPDH enzyme activity restored after DTT incubation: 51 % of control
AhpC C165S; listed as 14N AS
  Products, C165S AhpC Asp-N peptide D41–G51 (Cys 46): Sulfinamide; also recorded: Sulfinic acid
[4]; pH 7, 37 °C
  rate constant of decomposition to HNO and nitrite: 0.005 s⁻¹
GAPDH
  Products, GAPDH tryptic peptide I143–K159 (Cys 149, Cys 153): Internal disulfide; RSSR
  Product at Cys 281 of GAPDH (peptide G269–K306): sulfinamide
GAPDH; listed as 14N AS
  Products, GAPDH tryptic peptide V232–R245 (Cys 244): Sulfinamide; also recorded: Sulfinic acid

## N[C@@H](CCC(=O)N[C@@H](CSN=O)C(=O)NCC(=O)O)C(=O)O [GSNO, S-nitrosoglutathione]
Rabbit muscle GAPDH [3]
  DTT reversibility of GAPDH inhibition (in words): completely DTT reversible
AhpC C165S
  Products, C165S AhpC Asp-N peptide D41–G51 (Cys 46): Nitrosylated Product
Rabbit muscle GAPDH [2]
  GAPDH inhibition (in words): inhibition of enzyme activity
GAPDH
  Products, GAPDH tryptic peptide V232–R245 (Cys 244): Nitrosylated product

## O=Nc1ccccc1 [Nitrosobenzene, nitrosobenzene]
AhpC C165S
  Products, C165S AhpC Asp-N peptide D41–G51 (Cys 46): Sulfinic acid
Rabbit muscle GAPDH [2]
  pIC50: 6.64
GAPDH
  Products, GAPDH tryptic peptide V232–R245 (Cys 244): Sulfinic acid

## CC(C)(C)C(=O)OC1(N=O)CCCCC1 [compound 2, 1-nitrosocyclohexyl pivalate]
AhpC C165S
  Products, C165S AhpC Asp-N peptide D41–G51 (Cys 46): Sulfinic acid
[4]
  t1/2 of HNO release: 37.8 h
STAT3
  effect on STAT3 activation: blocks STAT3 activation
myofilament
  effect on myocardial contractility: no effect
GAPDH
  Products, GAPDH tryptic peptide I143–K159 (Cys 149, Cys 153): Internal disulfide; RSSR
  Products, GAPDH tryptic peptide V232–R245 (Cys 244): Sulfinic acid

## O=S(=O)(NO)c1ccccc1Br [o-Bromo-Piloty’s Acid]
AhpC C165S
  Products, C165S AhpC Asp-N peptide D41–G51 (Cys 46): Sulfinamide; also recorded: Sulfinic acid
GAPDH
  Products, GAPDH tryptic peptide I143–K159 (Cys 149, Cys 153): Internal disulfide; RSSR
  Products, GAPDH tryptic peptide V232–R245 (Cys 244): Sulfinamide; also recorded: Sulfinic acid
